One molecule from ChEMBL document CHEMBL4020823, “Highly Selective, Potent, and Oral mTOR Inhibitor for Treatment of Cancer as Autophagy Inducer” (J Med Chem, 2018) can be followed below.

The structures appear in SMILES notation. Calls of active or inactive are those of the source. The calls are words filed in the database; no cut-off is given here.

For data set [1], the system named is MCF7. The data set is described as follows: Induction of autophagy in human MCF7 cells assessed as increase in LC3-2 puncta level after 48 hrs by immunofluorescence staining based microscopic analysis. In kind it is functional, cell-based.
A short description of data set [2]: Tmax in Sprague-Dawley rat at 20 mg/kg, po administered as single dose by HPLC analysis. In kind it is ADME, organism-based. As to conditions: in vivo. The method, boiled down:
(§1)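 Rats fasted overnight, then given a single 20 mg/kg dose either iv or po. Blood collected and centrifuged immediately to obtain plasma. Plasma drug levels measured by HPLC, and pharmacokinetic parameters derived from both routes.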

Data set [3] is described as follows: Oral bioavailability in Sprague-Dawley rat at 20 mg/kg administered as single dose by HPLC analysis. The note with it: in vivo. The data set is classed as ADME, organism-based. In outline:
as §1

Data set [4] relates to PI3-kinase p110-alpha/p85-alpha (Homo sapiens), P27986+P42336 [E545K]. The data set is described as follows: Inhibition of full length recombinant human p85alpha/PI3K p110alpha E545K mutant at 1 uM relative to control. In outline:
(§2)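 Eurofins KinaseProfiler panel with compound at a single 1 μM concentration. ATP at the Km of each kinase. Result is % inhibition, mean of two independent experiments.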

Data set [5] concerns the target PI3K p110 beta/p85 alpha (Homo sapiens) (UniProt P27986+P42338). The data set can be described thus: Inhibition of full length recombinant human PI3K p110beta/p85alpha at 1 uM relative to control. In kind it is protein-complex assay. In outline: as §2
Data set [6] addresses Phosphatidylinositol 4-phosphate 3-kinase C2 domain-containing subunit alpha (Homo sapiens) (UniProt O00443). The data set can be described thus: Inhibition of human PI3KC2alpha at 1 uM relative to control. In outline: as §2
Data set [7] deals with HeLa. The data set can be described thus: Inhibition of mTORC1 in human HeLa cells assessed as reduction in S6 phosphorylation at Ser 240/244 residues at 0.5 to 1 uM by Western blot analysis. In kind it is cell-based. The method, boiled down: (§3)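 Cells treated with the indicated concentrations, then whole-cell lysates immunoblotted. mTORC1 activity read as S6 and 4E-BP1 phosphorylation; mTORC2 activity read as AKT Ser473 phosphorylation. Blocking in 5% skim milk, primary antibodies at 4 °C overnight, peroxidase-conjugated secondary, ECL detection.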
In general terms: Immunoblotting shows a protein as a band on a membrane.

Data set [8] can be described thus: Clearance in Sprague-Dawley rat at 20 mg/kg, iv administered as single dose by HPLC analysis. In kind it is ADME, organism-based. As to conditions: in vivo. In outline:
(§4)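 Rats fasted overnight, then given one 20 mg/kg dose either iv or po. Blood was collected and centrifuged at once to obtain plasma. Plasma drug levels were measured by HPLC, and PK parameters were derived from the concentration-time data.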

The nature of data set [9]: Clearance in Sprague-Dawley rat at 20 mg/kg, po administered as single dose by HPLC analysis. In kind it is ADME, organism-based. The note with it: in vivo. In outline: as §4
In data set [10] the test system is T47D. The data set can be described thus: Antitumor activity against human T47D cells xenografted in BALB/c nude mouse assessed as decrease in tumor growth at 30 mg/kg, po administered via gavage after 3 weeks relative to control. In kind it is functional. The note with it: 504 h, read-out: TGI. For orientation: In xenograft studies the graft and the host belong to different species.

For data set [11], the system named is PI3-kinase p110-alpha/p85-alpha (Homo sapiens), P27986+P42336 [H1047R]. The data set can be described thus: Inhibition of full length recombinant human p85alpha/PI3K p110alpha H1047R mutant at 1 uM relative to control. In outline: as §2
The target of data set [12] is DNA-dependent protein kinase catalytic subunit (Homo sapiens, UniProt P78527). The data set is described as follows: Inhibition of full length recombinant human DNA-PK.
In data set [13] the target is ATR/ATRIP (Homo sapiens) (UniProt Q13535+Q8WXE1). The data set can be described thus: Inhibition of full length recombinant human ATR /ATRIP at 1 uM relative to control. In kind it is protein-complex assay. In outline: as §2
The subject of data set [14] is OVCAR-5. The data set can be described thus: Growth inhibition of human OVCAR5 cells after 72 hrs by CCK8 assay. In kind it is functional, cell-based. The note with it: OVCAR-5, 72 h. The method, boiled down: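 Cells were seeded at 2000–3000 per well and grown 24 h in serum-containing medium. They were then exposed to serially diluted compound for 72 h at 37 °C, 5% CO2. CCK8 reagent was added for 1–4 h and absorbance read at 450 nm. Inhibition = (AC − AS)/(AC − Ab) × 100%. IC50 is the average of at least three independent determinations.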
A general note: Tetrazolium dyes change colour on reduction, which living cells bring about.

The species entered for data set [15] is Homo sapiens. The data set can be described thus: Inhibition of mTORC2 in human MDA-MB-231 cells assessed as reduction in AKT phosphorylation at Ser473 residues at 0.25 to 0.5 uM by Western blot analysis. The data set is classed as cell-based. In outline:
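Cells exposed to a range of compound concentrations; whole-cell lysates immunoblotted for phospho-AKT (Ser473) as the mTORC2 readout, alongside S6 and 4E-BP1 phosphorylation for mTORC1. Membranes blocked in 5% skim milk, primary antibodies overnight at 4 °C, peroxidase-conjugated anti-mouse or anti-rabbit IgG secondary, ECL detection. Rapamycin as comparator.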

Data set [16] relates to SiHa. The data set can be described thus: Cell cycle arrest in human SiHa cells assessed as accumulation at G0/G1 phase at 0.25 to 0.5 uM after 24 hrs by propidium iodide-staining based flow cytometric analysis. The data set is classed as functional. The method, boiled down:
(§5)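 Cells were seeded at 5 × 10^5 cells/mL. At 24 h after plating they were treated with increasing concentrations for 24 h, washed in PBS, and fixed in ice-cold 70% ethanol for at least 24 h. They were stained with propidium iodide plus RNase A for 30 min at 37 °C and analysed by flow cytometry for phase distribution.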

Data set [17] has as its system MDA-MB-231. The data set can be described thus: Cell cycle arrest in human MDA-MB-231 cells assessed as decrease in S-phase at 0.25 to 0.5 uM after 24 hrs by propidium iodide-staining based flow cytometric analysis. In kind it is functional. The method, boiled down: as §5
In data set [18] the test system is MCF7. The data set can be described thus: Induction of autophagy in human MCF7 cells assessed as increase in LC3-2 level at 0.25 to 0.5 uM after 48 hrs by Western blot analysis. The data set is classed as functional, cell-based. The method, boiled down:
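Cells were treated for 48 h (2 days) with varying concentrations. Whole-cell lysates were immunoblotted for LC3B-II with β-actin as the internal control. Membranes were blocked in 5% skim milk, incubated with primary antibody overnight at 4 °C, then with peroxidase-conjugated secondary, and developed by ECL.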

The nature of data set [19]: Half life in Sprague-Dawley rat at 20 mg/kg, iv administered as single dose by HPLC analysis. The data set is classed as ADME, organism-based. The note with it: in vivo. In outline:
as §4

For data set [20], the species on record is Homo sapiens. The data set can be described thus: Inhibition of mTORC1 in human MDA-MB-231 cells assessed as reduction in S6 phosphorylation at Ser 240/244 residues at 0.25 to 0.5 uM by Western blot analysis. The data set is classed as cell-based. In outline: as §3
For data set [21], the system named is Mus musculus. The data set can be described thus: Toxicity in BALB/c nude mouse xenografted with human T47D cells assessed as decrease in body weight at 15 to 60 mg/kg, po administered via gavage for 3 weeks measured during compound dosing. The data set is classed as organism-based. As to conditions: in vivo, 504 h. In outline:
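BALB/c nude mice, 6−8 weeks old, injected subcutaneously with 100 μL T-47D cells at 2 × 10^7 per mL in serum-free medium. At 100−120 mm3, randomized to 5 groups of 5: 15, 30 or 60 mg/kg/d, rapamycin 60 mg/kg/d, or vehicle. Dosed daily by intragastric route in DMSO for 3 weeks. Side effects checked daily; body weight every other day.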

For data set [22], the system named is T47D. The data set can be described thus: Cell cycle arrest in human T47D cells assessed as accumulation at G0/G1 phase at 0.25 to 0.5 uM after 24 hrs by propidium iodide-staining based flow cytometric analysis. The data set is classed as functional. In outline: as §5
For data set [23], the species on record is Mus musculus. The data set is described as follows: Inhibition of full length recombinant mouse p85alpha/PI3K p110alpha H1047R mutant at 1 uM relative to control. The method, boiled down:
as §2

PI3K p110 beta/p85 alpha (Homo sapiens), sequence (P27986 2-724 limits assumed): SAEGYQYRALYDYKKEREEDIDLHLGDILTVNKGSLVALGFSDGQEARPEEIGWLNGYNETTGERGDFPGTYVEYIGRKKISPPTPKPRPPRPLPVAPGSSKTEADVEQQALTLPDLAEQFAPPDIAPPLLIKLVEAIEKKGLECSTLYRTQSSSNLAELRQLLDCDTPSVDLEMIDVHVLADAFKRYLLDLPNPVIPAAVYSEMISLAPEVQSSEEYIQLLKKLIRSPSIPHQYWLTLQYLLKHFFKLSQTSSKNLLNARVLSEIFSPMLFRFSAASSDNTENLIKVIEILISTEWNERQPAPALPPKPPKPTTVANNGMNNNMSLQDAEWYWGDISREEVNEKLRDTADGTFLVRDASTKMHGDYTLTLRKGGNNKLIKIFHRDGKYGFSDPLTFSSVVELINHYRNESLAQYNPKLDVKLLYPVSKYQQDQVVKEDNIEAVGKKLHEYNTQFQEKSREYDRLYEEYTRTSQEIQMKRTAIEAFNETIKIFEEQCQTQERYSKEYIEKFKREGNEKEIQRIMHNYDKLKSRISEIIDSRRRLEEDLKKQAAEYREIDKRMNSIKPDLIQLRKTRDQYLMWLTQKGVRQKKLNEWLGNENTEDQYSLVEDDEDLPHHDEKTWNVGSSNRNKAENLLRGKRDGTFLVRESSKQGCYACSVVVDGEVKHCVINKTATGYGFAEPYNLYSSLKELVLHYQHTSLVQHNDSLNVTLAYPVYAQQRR
PI3K p110 beta/p85 alpha (Homo sapiens), sequence (P42338 whole entry partner, the tested form may be a part): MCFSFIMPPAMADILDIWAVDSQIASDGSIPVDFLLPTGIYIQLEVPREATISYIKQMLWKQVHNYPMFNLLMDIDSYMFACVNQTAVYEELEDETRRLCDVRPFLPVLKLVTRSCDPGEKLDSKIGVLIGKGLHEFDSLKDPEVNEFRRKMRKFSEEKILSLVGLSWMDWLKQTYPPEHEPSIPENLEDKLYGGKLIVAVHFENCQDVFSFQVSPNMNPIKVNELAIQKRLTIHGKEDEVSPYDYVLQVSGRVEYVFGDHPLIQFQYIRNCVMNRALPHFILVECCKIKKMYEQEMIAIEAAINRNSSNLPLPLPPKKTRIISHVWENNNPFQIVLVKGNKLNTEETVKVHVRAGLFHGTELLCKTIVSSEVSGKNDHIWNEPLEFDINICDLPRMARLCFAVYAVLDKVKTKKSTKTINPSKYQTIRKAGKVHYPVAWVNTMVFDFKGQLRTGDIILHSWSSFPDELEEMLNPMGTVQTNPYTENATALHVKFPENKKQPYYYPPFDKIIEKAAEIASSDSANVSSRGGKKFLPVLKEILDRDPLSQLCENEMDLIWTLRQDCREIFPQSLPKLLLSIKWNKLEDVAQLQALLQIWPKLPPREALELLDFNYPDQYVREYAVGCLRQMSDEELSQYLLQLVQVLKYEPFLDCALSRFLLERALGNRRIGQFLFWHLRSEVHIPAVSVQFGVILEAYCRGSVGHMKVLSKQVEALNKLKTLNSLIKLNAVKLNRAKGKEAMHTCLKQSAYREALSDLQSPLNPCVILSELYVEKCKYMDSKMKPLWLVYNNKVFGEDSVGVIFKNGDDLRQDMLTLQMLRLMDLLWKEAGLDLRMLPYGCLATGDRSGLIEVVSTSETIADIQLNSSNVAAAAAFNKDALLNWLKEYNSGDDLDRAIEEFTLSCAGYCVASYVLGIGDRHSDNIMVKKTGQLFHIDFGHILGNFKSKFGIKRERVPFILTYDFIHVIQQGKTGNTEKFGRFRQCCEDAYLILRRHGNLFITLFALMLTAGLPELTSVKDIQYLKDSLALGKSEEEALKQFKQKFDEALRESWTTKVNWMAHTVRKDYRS
Phosphatidylinositol 4-phosphate 3-kinase C2 domain-containing subunit alpha (Homo sapiens), sequence (O00443 whole entry, the tested form may be a part): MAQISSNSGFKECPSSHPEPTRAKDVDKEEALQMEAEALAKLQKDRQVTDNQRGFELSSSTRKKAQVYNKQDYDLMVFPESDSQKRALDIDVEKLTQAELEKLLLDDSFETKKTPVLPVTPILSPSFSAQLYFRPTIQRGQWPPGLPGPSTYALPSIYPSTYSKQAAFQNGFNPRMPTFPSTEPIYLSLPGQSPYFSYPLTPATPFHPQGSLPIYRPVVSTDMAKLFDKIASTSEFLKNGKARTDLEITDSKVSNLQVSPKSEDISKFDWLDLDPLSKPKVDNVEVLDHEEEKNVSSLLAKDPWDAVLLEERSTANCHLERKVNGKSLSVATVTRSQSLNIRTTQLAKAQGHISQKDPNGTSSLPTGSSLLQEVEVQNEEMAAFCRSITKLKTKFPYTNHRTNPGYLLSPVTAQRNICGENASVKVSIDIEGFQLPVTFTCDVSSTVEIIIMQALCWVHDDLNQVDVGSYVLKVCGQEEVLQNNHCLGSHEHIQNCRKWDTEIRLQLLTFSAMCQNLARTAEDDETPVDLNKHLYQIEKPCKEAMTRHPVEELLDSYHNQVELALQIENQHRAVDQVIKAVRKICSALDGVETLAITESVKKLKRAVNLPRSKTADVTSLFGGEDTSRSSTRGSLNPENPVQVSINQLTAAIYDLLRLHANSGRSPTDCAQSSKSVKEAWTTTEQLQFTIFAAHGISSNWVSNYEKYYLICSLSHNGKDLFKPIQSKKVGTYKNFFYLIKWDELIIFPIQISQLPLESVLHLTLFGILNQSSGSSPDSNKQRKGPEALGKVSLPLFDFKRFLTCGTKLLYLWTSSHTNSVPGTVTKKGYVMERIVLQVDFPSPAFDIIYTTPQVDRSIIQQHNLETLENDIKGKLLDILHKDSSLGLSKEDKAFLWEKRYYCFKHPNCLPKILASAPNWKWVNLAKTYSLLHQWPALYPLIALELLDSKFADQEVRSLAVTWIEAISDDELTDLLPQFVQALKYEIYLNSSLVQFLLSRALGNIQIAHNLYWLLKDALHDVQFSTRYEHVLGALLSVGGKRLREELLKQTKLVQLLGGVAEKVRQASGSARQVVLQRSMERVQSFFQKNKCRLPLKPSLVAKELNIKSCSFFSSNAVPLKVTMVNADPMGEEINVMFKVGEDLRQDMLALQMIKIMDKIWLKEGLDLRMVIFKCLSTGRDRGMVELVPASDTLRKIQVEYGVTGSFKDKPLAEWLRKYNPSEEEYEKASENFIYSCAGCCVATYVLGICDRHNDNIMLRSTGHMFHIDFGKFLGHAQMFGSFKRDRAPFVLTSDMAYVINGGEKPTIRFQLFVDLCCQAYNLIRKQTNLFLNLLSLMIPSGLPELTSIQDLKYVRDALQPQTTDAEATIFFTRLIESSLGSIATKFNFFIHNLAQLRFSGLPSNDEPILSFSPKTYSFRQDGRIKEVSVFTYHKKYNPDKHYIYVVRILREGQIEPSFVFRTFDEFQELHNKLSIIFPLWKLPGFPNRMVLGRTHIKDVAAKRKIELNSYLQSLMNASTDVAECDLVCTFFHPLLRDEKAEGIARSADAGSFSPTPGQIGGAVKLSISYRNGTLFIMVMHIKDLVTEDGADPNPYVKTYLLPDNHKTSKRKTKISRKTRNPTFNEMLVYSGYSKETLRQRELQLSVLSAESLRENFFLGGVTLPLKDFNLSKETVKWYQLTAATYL

The Tmax is the time from dosing to the highest level. A word on the bioavailability: it is dose-corrected exposure relative to a reference, in per cent. Lower therefore signals poor availability. By inhibition is commonly meant the share of the control response that was lost under treatment. As a reminder, the clearance is the rate of elimination divided by the concentration. The CL/F is the apparent clearance, not corrected for the fraction that reaches the circulation. By IC50 is commonly meant the concentration that inhibits the measured activity by half. What is called half-life is the time in which the quantity being followed falls by half. The low end stands for fast loss, the high end for slow loss. As for `N#CCN1CCC(n2c(=O)cnc3cnc4ccc(-c5ccc(N)nc5)cc4c32)CC1`, the Activity result in [1] is “Dose-dependent effect”; in data set [21], “Non-Toxic”. In data set [2], the time of peak concentration (Tmax) was 3 h. For the same molecule, the bioavailability in [3] was determined as 43.5%. Further, the inhibition was found to be 13% in data set [4]; 7% in data set [5]; 4% in data set [6]; 2% in [11]; 24% in data set [13]; 7% in [23]. Besides, the inhibition result in [7], in data set [15] and in [20] was “Active” in each case. In [8], this molecule had a clearance of 25.5 mL/min/kg. Moreover, the CL/F in data set [9] is 58.5 mL/min/kg. Besides, the inhibition in vivo at 30 mg/kg in [10] came out at 75.6%. Further, the half-maximal inhibitory concentration (IC50) in [12] amounted to 0.026 µM; in data set [14], 2.83 µM. Also, the outcome in data set [16], in data set [17], in data set [18] and in data set [22] was Active. The half-life in [19] was 7.57 h.
